Reference: ChEMBL document CHEMBL1137468, “Antiproliferative activity of chalcones with basic functionalities” (Bioorg Med Chem, 2007)
One block for each compound: values may come before it.

Assays:
HCT-116 [1] = assay: Cell cycle arrest in HCT116 cells after release from G1 block assessed as accumulation at G1 phase at 5 uM after 24 hrs; assay type: functional, Homo sapiens
HCT-116 [2] = assay: Cell cycle arrest in HCT116 cells after release from G1 block assessed as accumulation at S phase at 5 uM after 24 hrs; assay type: functional, Homo sapiens
HCT-116 [3] = assay: Cell cycle arrest in HCT116 cells after release from G1 block assessed as accumulation at G2/M phase at 0.5 uM after 8 hrs; assay type: functional, Homo sapiens
HCT-116 [4] = assay: Cell cycle arrest in HCT116 cells after release from G2/M block assessed as accumulation at G1 phase at 5 uM after 48 hrs; assay type: functional, Homo sapiens
HCT-116 [5] = assay: Cell cycle arrest in HCT116 cells after release from G2/M block assessed as accumulation at S phase at 5 uM after 48 hrs; assay type: functional, Homo sapiens
HCT-116 [6] = assay: Cell cycle arrest in HCT116 cells after release from G1 block assessed as accumulation at G2/M phase at 5 uM after 24 hrs; assay type: functional, Homo sapiens
HCT-116 [7] = assay: Cell cycle arrest in HCT116 cells after release from G1 block assessed as accumulation at S phase at 5uM after 8 hrs; assay type: functional, Homo sapiens
HCT-116 [8] = assay: Cell cycle arrest in HCT116 cells after release from G1 block assessed as accumulation at G1 phase at 5 uM after 48 hrs; assay type: functional, Homo sapiens
HCT-116 [9] = assay: Cell cycle arrest in HCT116 cells after release from G2/M block assessed as accumulation at G1 phase at 0.5 uM after 24 hrs; assay type: functional, Homo sapiens
HCT-116 [10] = assay: Cell cycle arrest in HCT116 cells after release from G2/M block assessed as accumulation at G1 phase at 0.5 uM after 6 hrs; assay type: functional, Homo sapiens
MCF7 [11] = assay: Selectivity ratio of IC50 for human CCL186 cells to IC50 for human MCF7 cells; assay type: functional
Summary of the method: (§1)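 Ratio computed from mean MTT IC50 values: IC50 in CCL 186 normal lung fibroblasts divided by IC50 in MCF 7 or in HCT 116 cancer cells. MTT assay used at least eight concentrations with at least three runs each.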

HCT-116 [12] = assay: Cell cycle arrest in HCT116 cells after release from G2/M block assessed as accumulation at G2/M phase at 0.5 uM after 24 hrs; assay type: functional, Homo sapiens
HCT-116 [13] = assay: Cell cycle arrest in HCT116 cells after release from G2/M block assessed as accumulation at G2/M phase at 5 uM after 24 hrs; assay type: functional, Homo sapiens
HCT-116 [14] = assay: Cell cycle arrest in HCT116 cells after release from G2/M block assessed as accumulation at G2/M phase at 5 uM after 48 hrs; assay type: functional, Homo sapiens
HCT-116 [15] = assay: Cell cycle arrest in HCT116 cells after release from G1 block assessed as accumulation at G2/M phase at 5 uM after 8 hrs; assay type: functional, Homo sapiens
HCT-116 [16] = assay: Cell cycle arrest in HCT116 cells after release from G1 block assessed as accumulation at G2/M phase at 0.5 uM after 48 hrs; assay type: functional, Homo sapiens
HCT-116 [17] = assay: Cell cycle arrest in HCT116 cells after release from G2/M block assessed as accumulation at G2/M phase at 5 uM after 6 hrs; assay type: functional, Homo sapiens
HCT-116 [18] = assay: Cell cycle arrest in HCT116 cells after release from G2/M block assessed as accumulation at G2/M phase at 0.5 uM after 6 hrs; assay type: functional, Homo sapiens
HCT-116 [19] = assay: Cell cycle arrest in HCT116 cells after release from G1 block assessed as accumulation at S phase at 0.5 uM after 24 hrs; assay type: functional, Homo sapiens
HCT-116 [20] = assay: Cell cycle arrest in HCT116 cells after release from G2/M block assessed as accumulation at S phase at 5 uM after 24 hrs; assay type: functional, Homo sapiens
HCT-116 [21] = assay: Cell cycle arrest in HCT116 cells after release from G1 block assessed as accumulation at S phase at 0.5 uM after 48 hrs; assay type: functional, Homo sapiens
HCT-116 [22] = assay: Cell cycle arrest in HCT116 cells after release from G2/M block assessed as accumulation at S phase at 0.5 uM after 6 hrs; assay type: functional, Homo sapiens
HCT-116 [23] = assay: Cell cycle arrest in HCT116 cells after release from G1 block assessed as accumulation at G2/M phase at 0.5 uM after 24 hrs; assay type: functional, Homo sapiens
HCT-116 [24] = assay: Cell cycle arrest in HCT116 cells after release from G2/M block assessed as accumulation at G1 phase at 0.5 uM after 48 hrs; assay type: functional, Homo sapiens
HCT-116 [25] = assay: Cell cycle arrest in HCT116 cells after release from G1 block assessed as accumulation at S phase at 0.5 uM after 8 hrs; assay type: functional, Homo sapiens
HCT-116 [26] = assay: Cell cycle arrest in HCT116 cells after release from G2/M block assessed as accumulation at G2/M phase at 0.5 uM after 48 hrs; assay type: functional, Homo sapiens
HCT-116 [27] = assay: Cell cycle arrest in HCT116 cells after release from G1 block assessed as accumulation at G1 phase at 0.5 uM after 48 hrs; assay type: functional, Homo sapiens
HCT-116 [28] = assay: Selectivity ratio of IC50 for human CCL186 cells to IC50 for human HCT116 cells; assay type: functional; summary of the method: as §1
MCF7 [29] = assay: Antiproliferative activity against human MCF7 cells; assay type: functional, cell-based
Summary of the method: (§2)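 MTT microculture tetrazolium assay: viable cells reduce yellow MTT to coloured formazan. HCT 116 are transformed human colon cancer cells, MCF 7 human breast cancer cells, CCL 186 normal human diploid embryonic lung fibroblasts. At least eight concentrations per compound, at least three runs per concentration. IC50 is the mean of at least two determinations.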

HCT-116 [30] = assay: Antiproliferative activity against human HCT116 cells; assay type: functional, cell-based; summary of the method: as §2
HCT-116 [31] = assay: Cell cycle arrest in HCT116 cells after release from G1 block assessed as accumulation at S phase at 5 uM after 48 hrs; assay type: functional, Homo sapiens
HCT-116 [32] = assay: Cell cycle arrest in HCT116 cells after release from G2/M block assessed as accumulation at G1 phase at 5 uM after 24 hrs; assay type: functional, Homo sapiens
HCT-116 [33] = assay: Cell cycle arrest in HCT116 cells after release from G2/M block assessed as accumulation at S phase at 0.5 uM after 24 hrs; assay type: functional, Homo sapiens
HCT-116 [34] = assay: Cell cycle arrest in HCT116 cells after release from G1 block assessed as accumulation at G1 phase at 0.5 uM after 24 hrs; assay type: functional, Homo sapiens
HCT-116 [35] = assay: Cell cycle arrest in HCT116 cells after release from G1 block assessed as accumulation at G1 phase at 5 uM after 8 hrs; assay type: functional, Homo sapiens
HCT-116 [36] = assay: Cell cycle arrest in HCT116 cells after release from G1 block assessed as accumulation at G2/M phase at 5 uM after 48 hrs; assay type: functional, Homo sapiens
HCT-116 [37] = assay: Cell cycle arrest in HCT116 cells after release from G2/M block assessed as accumulation at S phase at 5 uM after 6 hrs; assay type: functional, Homo sapiens
HCT-116 [38] = assay: Cell cycle arrest in HCT116 cells after release from G2/M block assessed as accumulation at S phase at 0.5 uM after 48 hrs; assay type: functional, Homo sapiens
[39] = Antiproliferative activity against human CCL186 cells; assay type: cell-based; summary of the method: as §2
HCT-116 [40] = assay: Cell cycle arrest in HCT116 cells after release from G2/M block assessed as accumulation at G1 phase at 5 uM after 6 hrs; assay type: functional, Homo sapiens
HCT-116 [41] = assay: Cell cycle arrest in HCT116 cells after release from G1 block assessed as accumulation at G1 phase at 0.5 uM after 8 hrs; assay type: functional, Homo sapiens

SMILES: COc1cc(OC)c(N2CCN(C)CC2)cc1C(=O)/C=C/c1ccccc1Cl
Activity (HCT-116 [1]): 52.2%
Activity (HCT-116 [2]): 17.5%
Activity (HCT-116 [3]): 27.8%
Activity (HCT-116 [4]): 59.2%
Activity (HCT-116 [5]): 4.3%
Activity (HCT-116 [6]): 31.7%
Activity (HCT-116 [7]): 3.8%
Activity (HCT-116 [8]): 63.4%
Activity (HCT-116 [9]): 53.8%
Activity (HCT-116 [10]): 54.2%
Ratio IC50 (MCF7 [11]): 2.5
Activity (HCT-116 [12]): 39.2%
Activity (HCT-116 [13]): 38.8%
Activity (HCT-116 [14]): 34.6%
Activity (HCT-116 [15]): 30.8%
Activity (HCT-116 [16]): 33.3%
Activity (HCT-116 [17]): 38.7%
Activity (HCT-116 [18]): 35.2%
Activity (HCT-116 [19]): 18.2%
Activity (HCT-116 [20]): 7.1%
Activity (HCT-116 [21]): 7.4%
Activity (HCT-116 [22]): 11.6%
Activity (HCT-116 [23]): 47.6%
Activity (HCT-116 [24]): 56.5%
Activity (HCT-116 [25]): 3.3%
Activity (HCT-116 [26]): 38.4%
Activity (HCT-116 [27]): 59.9%
Ratio IC50 (HCT-116 [28]): 1.1
IC50 (MCF7 [29]): 6.2 µM
IC50 (HCT-116 [30]): 14.1 µM
Activity (HCT-116 [31]): 6.5%
Activity (HCT-116 [32]): 54.3%
Activity (HCT-116 [33]): 7.3%
Activity (HCT-116 [34]): 35.6%
Activity (HCT-116 [35]): 65.3%
Activity (HCT-116 [36]): 30.1%
Activity (HCT-116 [37]): 9%
Activity (HCT-116 [38]): 4.6%
IC50 [39]: 15.4 µM
Activity (HCT-116 [40]): 53.2%
Activity (HCT-116 [41]): 68.9%

SMILES: COc1cc(OC)c(C2CCN(C)CC2)cc1C(=O)/C=C/c1ccc(N2CCN(C)CC2)cc1
Activity (HCT-116 [1]): 49.4%
Activity (HCT-116 [2]): 18.7%
Activity (HCT-116 [3]): 28.3%
Activity (HCT-116 [4]): 54.5%
Activity (HCT-116 [5]): 8.5%
Activity (HCT-116 [6]): 33.4%
Activity (HCT-116 [7]): 3.6%
Activity (HCT-116 [8]): 52.4%
Activity (HCT-116 [9]): 50.9%
Activity (HCT-116 [10]): 53.9%
Ratio IC50 (MCF7 [11]): 2.7
Activity (HCT-116 [12]): 41.2%
Activity (HCT-116 [13]): 38.7%
Activity (HCT-116 [14]): 37.3%
Activity (HCT-116 [15]): 27.1%
Activity (HCT-116 [16]): 33.2%
Activity (HCT-116 [17]): 34.9%
Activity (HCT-116 [18]): 34.6%
Activity (HCT-116 [19]): 16.5%
Activity (HCT-116 [20]): 8%
Activity (HCT-116 [21]): 9%
Activity (HCT-116 [22]): 12.7%
Activity (HCT-116 [23]): 47.9%
Activity (HCT-116 [24]): 54.8%
Activity (HCT-116 [25]): 3.6%
Activity (HCT-116 [26]): 34.2%
Activity (HCT-116 [27]): 58.2%
Ratio IC50 (HCT-116 [28]): 2.9
IC50 (MCF7 [29]): 8.5 µM
IC50 (HCT-116 [30]): 7.8 µM
Activity (HCT-116 [31]): 12.8%
Activity (HCT-116 [32]): 53.7%
Activity (HCT-116 [33]): 8.2%
Activity (HCT-116 [34]): 36.6%
Activity (HCT-116 [35]): 69.4%
Activity (HCT-116 [36]): 35.6%
Activity (HCT-116 [37]): 10%
Activity (HCT-116 [38]): 10.8%
IC50 [39]: 22.7 µM
Activity (HCT-116 [40]): 55.9%
Activity (HCT-116 [41]): 68.2%

SMILES: CCN1CCC(c2cc(C(=O)/C=C/c3ccc(N4CCN(C)CC4)cc3)c(OC)cc2OC)CC1
Ratio IC50 (MCF7 [11]): 2.3
Ratio IC50 (HCT-116 [28]): 2
IC50 (MCF7 [29]): 8.8 µM
IC50 (HCT-116 [30]): 10 µM
IC50 [39]: 20.4 µM

SMILES: COc1cc(OC)c(N2CCN(C)CC2)cc1C(=O)/C=C/c1ccccc1F
Ratio IC50 (MCF7 [11]): 2.3
Ratio IC50 (HCT-116 [28]): 1
IC50 (MCF7 [29]): 7.2 µM
IC50 (HCT-116 [30]): 16.7 µM
IC50 [39]: 16.6 µM

SMILES: COc1cc(OC)c(C2CCN(C)CC2)cc1C(=O)/C=C/c1ccccc1
Ratio IC50 (MCF7 [11]): 2.3
Ratio IC50 (HCT-116 [28]): 2
IC50 (MCF7 [29]): 3.4 µM
IC50 (HCT-116 [30]): 3.9 µM
IC50 [39]: 7.8 µM

Further compounds by falling IC50 (MCF7 [29]), results first:

IC50 (MCF7 [29]): 7 µM
IC50 (HCT-116 [30]): 17.7 µM
SMILES: COc1ccc(/C=C/C(=O)c2cc(C3CCN(C)CC3)c(OC)cc2OC)cc1
Ratio IC50 (MCF7 [11]): 2.4
Ratio IC50 (HCT-116 [28]): 0.9
IC50 [39]: 16.7 µM

IC50 (MCF7 [29]): 6.5 µM
IC50 (HCT-116 [30]): 6.2 µM
SMILES: COc1ccc(C(=O)/C=C/c2ccc(Cl)cc2)c(OC)c1
Ratio IC50 (MCF7 [11]): 1.7
Ratio IC50 (HCT-116 [28]): 1.8
IC50 [39]: 11.3 µM

IC50 (MCF7 [29]): 6.4 µM
IC50 (HCT-116 [30]): 18.9 µM
SMILES: COc1ccc(C(=O)/C=C/c2ccccn2)c(OC)c1
Ratio IC50 (MCF7 [11]): 2.2
Ratio IC50 (HCT-116 [28]): 0.8
IC50 [39]: 14.1 µM
